The values that follow come from ChEMBL document CHEMBL1255196, “Radiosensitization of cancer cells by hydroxychalcones” (2010).

Activity calls are given as the source filed them. The rule behind the calls is not given here.

One assay relates to Nucleic Acid. Briefly: Induction of Hsf1 DNA binding affinity in human HT-29 cells at 8 uM after 2 hrs. Type of assay: cell-based. The method in brief: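 HT-29 cells were incubated with drug for 2 hr at 37°C (30 min is also stated for the treatment) and nuclear protein was extracted. Gel shift assay used a 32P-labelled rat Hsp70 heat shock element oligomer. Hsf1 identity was confirmed by antibody supershift.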

The subject of assay [1] is HT-29. Briefly: Induction in heat-induced cell killing in human HT-29 cells. Type of assay: functional, cell-based. The method in brief: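 HT-29 cells were treated with drug or DMSO and heated at 41°C for 2 hr. Medium was then replaced and cells grown 10-14 days. Colonies were stained and counted. Four flasks per condition.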
The test system of assay [2] is HT-29. Briefly: Phototoxicity against human HT-29 cells at 10 uM irradiated with 4 Gy/min. It counts as functional, cell-based.
The test system of assay [3] is HT-29. In words: Cytotoxicity against human HT-29 cells assessed as plating efficiency at 10 uM. It counts as functional. The method in brief: (§1)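 Colony formation assay of HT-29 cells exposed to drug or DMSO for 2 hr. Plating efficiency defined non-toxic concentrations, meaning plating efficiency above 80%. After 10 to 14 days colonies were fixed in 3:1 methanol/acetic acid for 15 min, stained with 0.5% crystal violet in methanol for 15 min, and counted to give percent survival.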

The subject of assay [4] is HT-29. Briefly: Cell cycle arrest in photoirradiated human HT-29 cells assessed as accumulation at subG0 phase after 48 hrs. Type of assay: functional, cell-based. The method in brief:
(§2)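 They were fixed by adding cold 70% ethanol, washed in PBS, and stained with propidium iodide plus RNase for 30-45 min at 37°C. Flow cytometry scored polyploidy and sub-G0 cells 48 hr after irradiation.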

The test system of assay [5] is HT-29. Briefly: Cytotoxicity against human HT-29 cells assessed as plating efficiency at 25 uM. It counts as functional. The method in brief:
as §1

In assay [6] the test system is HT-29. Briefly: Phototoxicity against human HT-29 cells irradiated with 2 Gy/min. It counts as functional, cell-based.
For assay [7], the system named is HT-29. In words: Phototoxicity against human HT-29 cells assessed as polyploidy formation at 10 uM irradiated with 4 Gy/min. Type of assay: functional, cell-based. The method in brief: as §2

For `O=C(/C=C/c1ccccc1O)c1ccccc1O`, the outcome with Nucleic Acid, with HT-29 [1] and in the assay on HT-29 [2] was Active. The Activity in the assay with HT-29 [3] was above 80%.
As to `O=C(/C=C/c1ccccc1)c1cc(O)ccc1O`, the outcome in the assay on HT-29 [4], in the assay with Nucleic Acid, with HT-29 [2] and with HT-29 [7] was Active. The Activity is above 80% in the assay on HT-29 [5] and “Dose-dependent effect” in the assay on HT-29 [6].
